Experiments:
[1] = target: T1, FAAH prepared from rat brain homogenates (Rattus norvegicus, UniProt P97612); test: In vitro rat FAAH radiometric assay; assay type: biochemical; conditions: read-out: r-FAAH IC50; rat brain homogenate, mean ± SEM (n=3)
T1 sequence (P97612 1-579): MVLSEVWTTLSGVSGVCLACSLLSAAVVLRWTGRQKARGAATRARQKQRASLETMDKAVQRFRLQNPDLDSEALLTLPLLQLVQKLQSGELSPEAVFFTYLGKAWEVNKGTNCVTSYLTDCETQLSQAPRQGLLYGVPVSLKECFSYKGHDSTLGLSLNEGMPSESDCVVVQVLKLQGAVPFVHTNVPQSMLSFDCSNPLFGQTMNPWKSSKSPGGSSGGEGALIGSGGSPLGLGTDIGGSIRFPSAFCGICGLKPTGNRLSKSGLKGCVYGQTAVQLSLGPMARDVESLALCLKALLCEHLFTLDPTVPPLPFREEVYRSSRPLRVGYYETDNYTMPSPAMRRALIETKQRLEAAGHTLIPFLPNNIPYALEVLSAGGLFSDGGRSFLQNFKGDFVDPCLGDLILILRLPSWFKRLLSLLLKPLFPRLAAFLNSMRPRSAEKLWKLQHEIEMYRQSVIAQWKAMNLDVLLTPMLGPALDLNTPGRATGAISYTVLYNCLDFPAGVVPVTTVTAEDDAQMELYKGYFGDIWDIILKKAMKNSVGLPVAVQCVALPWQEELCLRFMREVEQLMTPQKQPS

[2] = In vitro rat plasma stability assay; assay type: in vitro ADME; conditions: 37 °C, 1.0 μM
Procedure, shortened: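 Test compound at 1.0 µM final was incubated at 37 °C in rat plasma (prewarmed 30 min) containing 10% DMSO. Samples at 0, 30, 60, 120, 240, 360 and 420 min were quenched in cold CH3CN with 200 nM warfarin internal standard and centrifuged. Supernatant was quantified by LC-MS/MS (MRM). Internal-standard-normalised response was plotted over time. Run in triplicate.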

[3] = In vitro mouse liver microsomes; assay type: in vitro ADME; conditions: 5 μM compound, mean of three determinations
Procedure, shortened: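 Test compound at 5 µM (0.1% DMSO) was preincubated 15 min with 1.25 mg/mL mouse liver microsomes in 100 mM Tris-HCl pH 7.4. At time zero, NADP 1 mM, G6P 20 mM, MgCl2 2 mM and G6P dehydrogenase 2 Units were added; shaken at 37 °C. Samples at 0–60 min were quenched in acetonitrile with warfarin internal standard and analysed by LC-MS/MS (MRM). A no-cofactor control was sampled at the end.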

[4] = Aqueous kinetic solubility assay; assay type: physicochemical; conditions: Phosphate buffered saline, pH 7.4, single determination
Procedure, shortened: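 Test compound from a 10 mM DMSO stock was added to PBS pH 7.4 at a target 250 µM (2.5% DMSO final). Shaken 24 h at 25 °C, then centrifuged. Supernatant was analysed by UPLC/MS with UV at 215 nm. Solubility = peak-area ratio against a 250 µM reference in 1:1 CH3CN-H2O × reference concentration × dilution factor.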

[5] = target: T2, human FAAH-1 (Homo sapiens, UniProt O00519); test: In vitro human FAAH fluorescent assay; assay type: biochemical; conditions: h-FAAH-1 vs r-FAAH
T2 sequence (O00519 1-579): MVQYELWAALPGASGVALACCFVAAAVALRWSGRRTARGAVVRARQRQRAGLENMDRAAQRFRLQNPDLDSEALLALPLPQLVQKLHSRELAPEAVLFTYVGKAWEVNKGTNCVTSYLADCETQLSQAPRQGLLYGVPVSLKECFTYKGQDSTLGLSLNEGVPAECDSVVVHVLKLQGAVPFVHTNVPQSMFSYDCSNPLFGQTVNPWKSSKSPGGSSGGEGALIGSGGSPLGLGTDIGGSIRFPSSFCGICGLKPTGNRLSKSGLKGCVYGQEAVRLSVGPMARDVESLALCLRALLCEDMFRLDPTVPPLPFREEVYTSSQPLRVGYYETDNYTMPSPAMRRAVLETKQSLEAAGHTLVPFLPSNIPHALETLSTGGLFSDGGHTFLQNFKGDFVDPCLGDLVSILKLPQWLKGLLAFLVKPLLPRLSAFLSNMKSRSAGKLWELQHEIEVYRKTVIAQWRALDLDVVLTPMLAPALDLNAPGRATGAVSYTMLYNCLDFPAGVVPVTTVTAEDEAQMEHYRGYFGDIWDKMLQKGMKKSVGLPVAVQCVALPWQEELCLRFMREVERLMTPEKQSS

[6] = target: T3, purified rat MGL (Rattus norvegicus, UniProt Q8R431); test: MGL activity assay; assay type: biochemical; conditions: tested at concentrations up to 100 μM (Figure S1)
T3 sequence (Q8R431 1-303): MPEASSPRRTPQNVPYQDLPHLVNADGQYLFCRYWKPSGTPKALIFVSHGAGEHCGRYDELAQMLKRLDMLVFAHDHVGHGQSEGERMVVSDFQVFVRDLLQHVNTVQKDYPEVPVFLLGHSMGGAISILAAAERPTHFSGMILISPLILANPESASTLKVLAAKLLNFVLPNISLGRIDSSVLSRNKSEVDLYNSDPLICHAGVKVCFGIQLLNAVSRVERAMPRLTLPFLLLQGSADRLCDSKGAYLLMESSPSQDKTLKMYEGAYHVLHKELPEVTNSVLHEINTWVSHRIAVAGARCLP

IC50 [1]	Plasma half-life [2]	MLM Stab. half-life [3]	Kinetic sol. [4]	Higher potency on h-FAAH-1 with respect to r-FAAH [5]	SMILES	Inhibition of MGL activity [6]
5.7 ± 1.2 nM	62 ± 19 min	<5 min	6 µM		O=C(NC1CCCCC1)Oc1cccc(-c2ccccc2)c1 [Compound 1a, URB524, reference compound]	
10.5 ± 2.9 nM		5 min	18 µM	3 fold	COc1cc(Cn2cc(COC(=O)NC3CCCCC3)nn2)cc(OC)c1 [Compound 27, [1-[(3,5-dimethoxyphenyl)methyl]triazol-4-yl]methyl N-cyclohexylcarbamate]	None of the compounds inhibited MGL activity
3.9 ± 0.7 nM		6 min	174 µM		COc1cccc(Cn2cc(CNC(=O)OCc3cn(Cc4cccc(OC)c4)nn3)nn2)c1 [Compound 34b, [1-[(3-methoxyphenyl)methyl]triazol-4-yl]methyl N-[[1-[(3-methoxyphenyl)methyl]triazol-4-yl]methyl]carbamate]	None of the compounds inhibited MGL activity
5.8 ± 0.6 nM		8 min	152 µM		COc1ccc(Cn2cc(CNC(=O)OCc3cn(Cc4cccc(OC)c4)nn3)nn2)cc1 [Compound 40, [1-[(3-methoxyphenyl)methyl]triazol-4-yl]methyl N-[[1-[(4-methoxyphenyl)methyl]triazol-4-yl]methyl]carbamate]	None of the compounds inhibited MGL activity

Source: PMC4384654 (ChemMedChem, 2014)
